Values after ≈ are worked out from the molar mass of the structure shown.
Tests used:
Cryptococcus neoformans [1] = assay: Antifungal activity against flucytosine-resistant Cryptococcus neoformans 98.0176 at 0.125 ug/ml after 72 hrs by time-kill method; assay type: functional
Summary of the method: (§1)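 Time-kill assay run as in the authors' earlier method. […] Read-out was log10 CFU/ml after 72 h incubation, compared with a drug-free control.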

Cryptococcus neoformans [2] = assay: Antifungal activity against flucytosine-resistant Cryptococcus neoformans 18476 at 0.125 ug/ml after 72 hrs by time-kill method; assay type: functional; summary of the method: as §1
Cryptococcus neoformans [3] = assay: Antifungal activity against flucytosine-resistant Cryptococcus neoformans 550 at 0.19 ug/ml after 72 hrs by time-kill method; assay type: functional
Cryptococcus neoformans [4] = assay: Antifungal activity against flucytosine-resistant Cryptococcus neoformans 98.0673 at 0.125 ug/ml after 72 hrs by time-kill method; assay type: functional; summary of the method: as §1
Cryptococcus neoformans [5] = assay: Antifungal activity against flucytosine-resistant Cryptococcus neoformans 99.1026 at 0.125 ug/ml after 72 hrs by time-kill method; assay type: functional
Summary of the method: (§2)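 Time-kill assay on flucytosine-resistant isolates. […] Viable counts were taken as log10 CFU per ml after 72 h of incubation.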

Cryptococcus neoformans [6] = assay: Antifungal activity against flucytosine-resistant Cryptococcus neoformans 98.1121 at 0.125 ug/ml after 72 hrs by time-kill method; assay type: functional; summary of the method: as §2
Cryptococcus neoformans [7] = assay: Antifungal activity against flucytosine-resistant Cryptococcus neoformans 276 at 0.125 ug/ml after 72 hrs by time-kill method; assay type: functional; summary of the method: as §1
Cryptococcus neoformans [8] = assay: Antifungal activity against flucytosine-resistant Cryptococcus neoformans 280 at 0.125 ug/ml after 72 hrs by time-kill method; assay type: functional; summary of the method: as §1
Cryptococcus neoformans [9] = assay: Antifungal activity against flucytosine-resistant Cryptococcus neoformans 533 at 0.125 ug/ml after 72 hrs by time-kill method; assay type: functional; summary of the method: as §1
Cryptococcus neoformans [10] = assay: Antifungal activity against flucytosine-resistant Cryptococcus neoformans 98.0673 by checkerboard method; assay type: functional
Cryptococcus neoformans [11] = assay: Antifungal activity against flucytosine-resistant Cryptococcus neoformans 280 by checkerboard method; assay type: functional
Cryptococcus neoformans [12] = assay: Antifungal activity against flucytosine-resistant Cryptococcus neoformans 285 by checkerboard method; assay type: functional
Cryptococcus neoformans [13] = assay: Antifungal activity against flucytosine-resistant Cryptococcus neoformans 98.0176 by checkerboard method in presence of flucytosine; assay type: functional
Cryptococcus neoformans [14] = assay: Antifungal activity against flucytosine-resistant Cryptococcus neoformans 18476 by checkerboard method in presence of flucytosine; assay type: functional
Cryptococcus neoformans [15] = assay: Antifungal activity against flucytosine-resistant Cryptococcus neoformans 550 by checkerboard method in presence of flucytosine; assay type: functional
Cryptococcus neoformans [16] = assay: Antifungal activity against flucytosine-resistant Cryptococcus neoformans 99.1026 by checkerboard method in presence of flucytosine; assay type: functional
Cryptococcus neoformans [17] = assay: Antifungal activity against flucytosine-resistant Cryptococcus neoformans 18476 by checkerboard method; assay type: functional
Cryptococcus neoformans [18] = assay: Antifungal activity against flucytosine-resistant Cryptococcus neoformans 276 by checkerboard method in presence of flucytosine; assay type: functional
Cryptococcus neoformans [19] = assay: Antifungal activity against flucytosine-resistant Cryptococcus neoformans 533 by checkerboard method in presence of flucytosine; assay type: functional
Cryptococcus neoformans [20] = assay: Antifungal activity against flucytosine-resistant Cryptococcus neoformans 98.0176 by Etest method in presence of flucytosine; assay type: functional
Cryptococcus neoformans [21] = assay: Antifungal activity against flucytosine-resistant Cryptococcus neoformans 18476 by Etest method in presence of flucytosine; assay type: functional
Cryptococcus neoformans [22] = assay: Antifungal activity against flucytosine-resistant Cryptococcus neoformans 285 by Etest method in presence of flucytosine; assay type: functional
Cryptococcus neoformans [23] = assay: Antifungal activity against flucytosine-resistant Cryptococcus neoformans 550 by Etest method in presence of flucytosine; assay type: functional
Cryptococcus neoformans [24] = assay: Antifungal activity against flucytosine-resistant Cryptococcus neoformans 98.0673 by Etest method in presence of flucytosine; assay type: functional
Cryptococcus neoformans [25] = assay: Antifungal activity against flucytosine-resistant Cryptococcus neoformans 99.1026 by Etest method in presence of flucytosine; assay type: functional
Cryptococcus neoformans [26] = assay: Antifungal activity against flucytosine-resistant Cryptococcus neoformans 98.1121 by Etest method in presence of flucytosine; assay type: functional
Cryptococcus neoformans [27] = assay: Antifungal activity against flucytosine-resistant Cryptococcus neoformans 276 by Etest method in presence of flucytosine; assay type: functional
Cryptococcus neoformans [28] = assay: Antifungal activity against flucytosine-resistant Cryptococcus neoformans 280 by Etest method in presence of flucytosine; assay type: functional
Cryptococcus neoformans [29] = assay: Antifungal activity against flucytosine-resistant Cryptococcus neoformans 533 by Etest method in presence of flucytosine; assay type: functional
Cryptococcus neoformans [30] = assay: microbe, parasite or virus in culture
Cryptococcus neoformans [31] = assay: Antifungal activity against flucytosine-resistant Cryptococcus neoformans 550 by checkerboard method; assay type: functional
Cryptococcus neoformans [32] = assay: Antifungal activity against flucytosine-resistant Cryptococcus neoformans 99.1026 by checkerboard method; assay type: functional
Cryptococcus neoformans [33] = assay: Antifungal activity against flucytosine-resistant Cryptococcus neoformans 98.1121 by checkerboard method; assay type: functional
Cryptococcus neoformans [34] = assay: Antifungal activity against flucytosine-resistant Cryptococcus neoformans 276 by checkerboard method; assay type: functional
Cryptococcus neoformans [35] = assay: Antifungal activity against flucytosine-resistant Cryptococcus neoformans 533 by checkerboard method; assay type: functional
Cryptococcus neoformans [36] = assay: Antifungal activity against flucytosine-resistant Cryptococcus neoformans 98.0176 by checkerboard method; assay type: functional

**Q.** Which results are given for C[C@@H]1[C@H](O)[C@@H](C)/C=C/C=C/C=C/C=C/C=C/C=C/C=C/[C@H](O[C@@H]2O[C@H](C)[C@@H](O)[C@H](N)[C@@H]2O)C[C@@H]2O[C@](O)(C[C@@H](O)C[C@@H](O)[C@H](O)CC[C@@H](O)C[C@@H](O)CC(=O)O[C@H]1C)C[C@H](O)[C@H]2C(=O)O [AMPHOTERICIN B]?
**A.** log10CFU/ml (Cryptococcus neoformans [1]): 6.5; log10CFU/ml (Cryptococcus neoformans [2]): 6.7; log10CFU/ml (Cryptococcus neoformans [3]): 7.2; log10CFU/ml (Cryptococcus neoformans [4]): 7.2; log10CFU/ml (Cryptococcus neoformans [5]): 5.2; log10CFU/ml (Cryptococcus neoformans [6]): 1.5; log10CFU/ml (Cryptococcus neoformans [7]): 7.3; log10CFU/ml (Cryptococcus neoformans [8]): 5.6; log10CFU/ml (Cryptococcus neoformans [9]): 7.4; MIC (Cryptococcus neoformans [10]): 1 µg/mL; MIC (Cryptococcus neoformans [11]): 1 µg/mL; MIC (Cryptococcus neoformans [12]): 1 µg/mL; MIC (Cryptococcus neoformans [13]): 0.12 µg/mL; MIC (Cryptococcus neoformans [14]): 0.12 µg/mL; MIC (Cryptococcus neoformans [15]): 0.06 µg/mL; MIC (Cryptococcus neoformans [16]): 0.06 µg/mL; MIC (Cryptococcus neoformans [17]): 0.25 µg/mL; MIC (Cryptococcus neoformans [18]): 0.06 µg/mL; MIC (Cryptococcus neoformans [19]): 0.12 µg/mL; MIC (Cryptococcus neoformans [20]): 0.094 µg/mL; MIC (Cryptococcus neoformans [21]): 0.094 µg/mL; MIC (Cryptococcus neoformans [22]): 0.095 µg/mL; MIC (Cryptococcus neoformans [23]): 0.094 µg/mL; MIC (Cryptococcus neoformans [24]): 0.094 µg/mL; MIC (Cryptococcus neoformans [25]): 0.094 µg/mL; MIC (Cryptococcus neoformans [26]): 0.094 µg/mL; MIC (Cryptococcus neoformans [27]): 0.094 µg/mL; MIC (Cryptococcus neoformans [28]): 0.094 µg/mL; MIC (Cryptococcus neoformans [29]): 0.094 µg/mL; MIC (Cryptococcus neoformans [30]): 0.25 µg/mL (≈ 0.271 µM)

**Q.** What does the source list for O=c1[nH]cc(F)c(=O)[nH]1 [FLUOROURACIL]?
**A.** MIC (Cryptococcus neoformans [31]): 0.5 µg/mL; MIC (Cryptococcus neoformans [10]): 16 µg/mL; MIC (Cryptococcus neoformans [32]): 8 µg/mL; MIC (Cryptococcus neoformans [33]): 256 µg/mL; MIC (Cryptococcus neoformans [34]): 256 µg/mL; MIC (Cryptococcus neoformans [11]): 256 µg/mL; MIC (Cryptococcus neoformans [35]): 256 µg/mL; MIC (Cryptococcus neoformans [12]): 4 µg/mL; MIC (Cryptococcus neoformans [36]): 0.008 µg/mL; MIC (Cryptococcus neoformans [17]): 0.25 µg/mL

Reference: ChEMBL document CHEMBL1142133 (2007)
